Assay results from paper PMC4576993 (Leukemia, 2011).
Like-named read-outs stand apart in the source and are kept apart here.

What was measured:
[1] = assay type: in vivo, human
Method in brief: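 Open-label 3+3-type escalation in cohorts of 3–6, starting at 18 mg/m2 weekly (days 1, 8, 15) or 9 mg/m2 twice weekly (days 1, 4, 8, 11), 28-day cycles, with modified Fibonacci increments. A cohort was expanded to 6 on any DLT. MTD was the level below that with ≥2/6 DLTs. DLT was assessed in cycle 1 through day 29. Toxicity was graded by NCI CTCAE v3.0. One 25% dose reduction was allowed, with supportive care permitted.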

P-glycoprotein = conditions: cited from earlier work
[2] = twice weekly (n = 31), Grade 1 or 2
[3] = twice weekly (n = 31), Grade ≥3
[4] = two patients with CR, weekly schedule

CN[C@H]1CN(c2ccc3c(=O)c(C(=O)O)cn(-c4nccs4)c3n2)C[C@@H]1OC [vosaroxin, (+)-1,4-dihydro-7-(trans-3-methoxy-4-methylamino-1-pyrrolidinyl)-4-oxo-1-(2-thiazolyl)-1,8-naphthyridine-3-carboxylic acid]
30-day all-cause mortality rate ([1]; 73 treated patients): 11% | Deaths within 30 days after the first dose ([1]; 73 treated patients): Eight | Abdominal pain, % of patients ([1]; Total (n = 73), All grades): 22% | Abdominal pain, No. of patients ([1]; Total (n = 73), All grades): 16 | Anorexia, No. of patients ([1]; Total (n = 73), All grades): 30 | Diarrhea, % of patients ([1]; Total (n = 73), All grades): 49% | Diarrhea, No. of patients ([1]; Total (n = 73), All grades): 36 | Nausea, % of patients ([1]; Total (n = 73), All grades): 63% | Nausea, No. of patients ([1]; Total (n = 73), All grades): 46 | Peripheral edema, % of patients ([1]; Total (n = 73), All grades): 34% | Peripheral edema, No. of patients ([1]; Total (n = 73), All grades): 25 | Petechiae, % of patients ([1]; Total (n = 73), All grades): 21% | Petechiae, No. of patients ([1]; Total (n = 73), All grades): 15 | Pleural effusion, % of patients ([1]; Total (n = 73), All grades): 22% | Pleural effusion, No. of patients ([1]; Total (n = 73), All grades): 16 | Pyrexia, % of patients ([1]; Total (n = 73), All grades): 29% | Pyrexia, No. of patients ([1]; Total (n = 73), All grades): 21 | Stomatitis, % of patients ([1]; Total (n = 73), All grades): 29% | Stomatitis, No. of patients ([1]; Total (n = 73), All grades): 21 | Clinical manifestation of QTc prolongation, such as torsades de pointes ([1]; all treated patients): No clinical manifestation of QTc prolongation | Stomatitis duration, range ([1]; cycle 1): 5 to 39 days | Stomatitis median duration ([1]; cycle 1): 15 days | Stomatitis median onset ([1]; cycle 1): 14 days | Stomatitis onset, range ([1]; cycle 1): 3 to 20 days | Patients experiencing stomatitis grade 1–2 ([1]; cycle 1, overall): 12% | Patients experiencing stomatitis grade ≥3 ([1]; cycle 1, overall): 15% | Patients experiencing stomatitis of any grade ([1]; cycle 1, overall): 27% | Treatment-related hepatic or renal dysfunction ([1]; doses up to 90 mg/m^2 weekly and 50 mg/m^2 twice weekly): No grade 3 or greater treatment-related hepatic or renal dysfunction was reported | Time of death after first dose, range ([1]; eight deaths within 30 days): 11 to 30 days | Dose-limiting toxicity (DLT) ([1]; patients with advanced leukemia, both schedules): stomatitis | Abdominal pain, % of patients [1, 2]: 10% | Abdominal pain, No. of patients [1, 2]: 3 | Anorexia, % of patients [1, 2]: 39% | Anorexia, No. of patients [1, 2]: 12 | Diarrhea, % of patients [1, 2]: 39% | Diarrhea, No. of patients [1, 2]: 12 | Dyspnea, No. of patients [1, 2]: 10 | Fatigue, No. of patients [1, 2]: 14 | Febrile neutropenia, % of patients [1, 2]: 0% | Febrile neutropenia, No. of patients [1, 2]: 0 | Infection (20 individual adverse event terms), No. of patients [1, 2]: 10 | Nausea, % of patients [1, 2]: 68% | Nausea, No. of patients [1, 2]: 21 | Peripheral edema, % of patients [1, 2]: 29% | Peripheral edema, No. of patients [1, 2]: 9 | Petechiae, % of patients [1, 2]: 19% | Petechiae, No. of patients [1, 2]: 6 | Pleural effusion, % of patients [1, 2]: 16% | Pleural effusion, No. of patients [1, 2]: 5 | Pyrexia, % of patients [1, 2]: 19% | Pyrexia, No. of patients [1, 2]: 6 | Stomatitis, % of patients [1, 2]: 19% | Stomatitis, No. of patients [1, 2]: 6 | Abdominal pain, % of patients [1, 3]: 3% | Abdominal pain, No. of patients [1, 3]: 1 | Anorexia, % of patients [1, 3]: 0% | Anorexia, No. of patients [1, 3]: 0 | Diarrhea, % of patients [1, 3]: 3% | Diarrhea, No. of patients [1, 3]: 1 | Dyspnea, % of patients [1, 3]: 3% | Dyspnea, No. of patients [1, 3]: 1 | Fatigue, % of patients [1, 3]: 0% | Fatigue, No. of patients [1, 3]: 0 | Febrile neutropenia, No. of patients [1, 3]: 15 | Infection (20 individual adverse event terms), No. of patients [1, 3]: 11 | Nausea, % of patients [1, 3]: 3% | Nausea, No. of patients [1, 3]: 1 | Peripheral edema, % of patients [1, 3]: 0% | Peripheral edema, No. of patients [1, 3]: 0 | Petechiae, % of patients [1, 3]: 3% | Petechiae, No. of patients [1, 3]: 1 | Pleural effusion, % of patients [1, 3]: 3% | Pleural effusion, No. of patients [1, 3]: 1 | Pyrexia, No. of patients [1, 3]: 4 | Stomatitis, % of patients [1, 3]: 19% | Stomatitis, No. of patients [1, 3]: 6 | Time to recovery of peripheral absolute neutrophil counts to >1×10^9/l [1, 4]: 50 days | Time to recovery of platelets to ≥100×10^9/l [1, 4]: 28 days | Abdominal pain, No. of patients ([1]; weekly (n = 42), Grade 1 or 2): 11 | Diarrhea, % of patients ([1]; weekly (n = 42), Grade 1 or 2): 52% | Diarrhea, No. of patients ([1]; weekly (n = 42), Grade 1 or 2): 22 | Dyspnea, % of patients ([1]; weekly (n = 42), Grade 1 or 2): 31% | Fatigue, No. of patients ([1]; weekly (n = 42), Grade 1 or 2): 19 | Febrile neutropenia, % of patients ([1]; weekly (n = 42), Grade 1 or 2): 0% | Febrile neutropenia, No. of patients ([1]; weekly (n = 42), Grade 1 or 2): 0 | Infection (20 individual adverse event terms), % of patients ([1]; weekly (n = 42), Grade 1 or 2): 12% | Infection (20 individual adverse event terms), No. of patients ([1]; weekly (n = 42), Grade 1 or 2): 5 | Nausea, % of patients ([1]; weekly (n = 42), Grade 1 or 2): 57% | Nausea, No. of patients ([1]; weekly (n = 42), Grade 1 or 2): 24 | Peripheral edema, % of patients ([1]; weekly (n = 42), Grade 1 or 2): 36% | Peripheral edema, No. of patients ([1]; weekly (n = 42), Grade 1 or 2): 15 | Petechiae, % of patients ([1]; weekly (n = 42), Grade 1 or 2): 19% | Petechiae, No. of patients ([1]; weekly (n = 42), Grade 1 or 2): 8 | Pleural effusion, % of patients ([1]; weekly (n = 42), Grade 1 or 2): 21% | Pleural effusion, No. of patients ([1]; weekly (n = 42), Grade 1 or 2): 9 | Pyrexia, No. of patients ([1]; weekly (n = 42), Grade 1 or 2): 10 | Stomatitis, % of patients ([1]; weekly (n = 42), Grade 1 or 2): 10% | Stomatitis, No. of patients ([1]; weekly (n = 42), Grade 1 or 2): 4 | Abdominal pain, % of patients ([1]; weekly (n = 42), Grade ≥3): 2% | Abdominal pain, No. of patients ([1]; weekly (n = 42), Grade ≥3): 1 | Anorexia, % of patients ([1]; weekly (n = 42), Grade ≥3): 2% | Anorexia, No. of patients ([1]; weekly (n = 42), Grade ≥3): 1 | Diarrhea, % of patients ([1]; weekly (n = 42), Grade ≥3): 2% | Diarrhea, No. of patients ([1]; weekly (n = 42), Grade ≥3): 1 | Dyspnea, % of patients ([1]; weekly (n = 42), Grade ≥3): 0% | Dyspnea, No. of patients ([1]; weekly (n = 42), Grade ≥3): 0 | Fatigue, % of patients ([1]; weekly (n = 42), Grade ≥3): 2% | Fatigue, No. of patients ([1]; weekly (n = 42), Grade ≥3): 1 | Febrile neutropenia, No. of patients ([1]; weekly (n = 42), Grade ≥3): 28 | Infection (20 individual adverse event terms), No. of patients ([1]; weekly (n = 42), Grade ≥3): 22 | Nausea, % of patients ([1]; weekly (n = 42), Grade ≥3): 0% | Nausea, No. of patients ([1]; weekly (n = 42), Grade ≥3): 0 | Peripheral edema, % of patients ([1]; weekly (n = 42), Grade ≥3): 2% | Peripheral edema, No. of patients ([1]; weekly (n = 42), Grade ≥3): 1 | Petechiae, % of patients ([1]; weekly (n = 42), Grade ≥3): 0% | Petechiae, No. of patients ([1]; weekly (n = 42), Grade ≥3): 0 | Pleural effusion, % of patients ([1]; weekly (n = 42), Grade ≥3): 2% | Pleural effusion, No. of patients ([1]; weekly (n = 42), Grade ≥3): 1 | Pyrexia, % of patients ([1]; weekly (n = 42), Grade ≥3): 2% | Pyrexia, No. of patients ([1]; weekly (n = 42), Grade ≥3): 1 | Stomatitis, % of patients ([1]; weekly (n = 42), Grade ≥3): 12% | Stomatitis, No. of patients ([1]; weekly (n = 42), Grade ≥3): 5 | Patients with grade 3 stomatitis as DLT ([1]; weekly schedule): five | Substrate for P-glycoprotein (P-glycoprotein): not a substrate for P-glycoprotein
